Active and inactive are the calls of the source. The rule behind the calls is not given here.

One data set concerns HMC3. In words: Cytotoxicity against human HMC3 cells assessed as effect on cell viability at 0.1 to 100 uM incubated for 24 to 72 hrs by MTT assay. The data set is classed as toxicity, cell-based. The note with it: hmc3, 100 µM, dose lower 0.1 µM, time lower 24 hrs, dose upper 100 µM, time upper 72 hrs. The procedure, abridged:
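HMC3 microglia in high-glucose DMEM/10% FBS, 37 °C 5% CO2, treated 0.1–100 µM for 24, 48 or 72 h; vehicle-treated controls. MTT 0.5 mg/mL, 4 h 37 °C, formazan dissolved in DMSO, read at 540 nm; viability as percent of control. Three independent experiments in triplicate, mean ± S.E.M., one-way ANOVA with Tukey.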
For orientation: Tetrazolium dyes change colour on reduction, which living cells bring about.

Data set [1] has as its system HuP-T3. In words: Coadjutant activity against multidrug resistance in human Hup-T3 cells assessed as potentiation of vincristine-induced cell growth inhibition by measuring cell growth at 4 uM incubated for 72 hrs in presence of 0.02 to 20 uM vincristine by SiR-DNA/CellTox Green Dye based fluorescence analysis. The data set is classed as functional. Details: scale not given: the % may be the effect or the level left. The procedure, abridged:
(§1)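 Growth by live-cell imaging: 500 cells/well plated with SiR-DNA and CellTox Green dye; serial dilutions in phenol-red-free complete medium added next day. Imaged at addition and at 72 h. Live cells = SiR-DNA nuclei minus CellTox-positive dead cells; percentage growth calculated. Three technical replicates; two-tailed t-test. Inhibitor paired with anticancer drug at fixed or scaled levels.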

The next data set has as its system A498. In words: Coadjutant activity against multidrug resistance in human A498 cells assessed as potentiation of vincristine-induced cell growth inhibition by measuring cell growth at 4 uM incubated for 72 hrs in presence of 0.02 to 20 uM vincristine by SiR-DNA/CellTox Green Dye based fluorescence analysis. The data set is classed as functional. Details: scale not given: the % may be the effect or the level left. The method, boiled down:
as §1

The target of data set [2] is T1, ATP-dependent translocase ABCB1 (Homo sapiens, UniProt P08183). Nature of the data set: Inhibition of P-gp in human HCT-15 cells assessed as increase in green fluorescence intensity at 1 to 10 uM incubated for 15 mins followed by incubation with EFFLUX-ID Green Detection Reagent and Hoeschst-33342 dye and measured after 30 mins by fluorescence analysis. As to conditions: hct-15, 0.25 h, dose 1-10 µM. The data set is classed as cell-based. The method, boiled down: (§2)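 5000 cells/well in phenol-red-free medium plated 24 h before; compounds 0.1, 1, 10 µM for 15 min, then EFLUXX-ID Green reagent (1:200) plus Hoechst-33342 1 µg/mL, 30 min 37 °C. Widefield imaging; median green intensity from 250 cells per well normalized to untreated wells. Mean ± SD of three wells; one-tailed t-test.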

A further data set concerns MeWo. Nature of the data set: Coadjutant activity against multidrug resistance in human MeWo cells assessed as potentiation of vincristine-induced cell growth inhibition at 4 uM incubated for 72 hrs in presence of 0.02 to 20 uM vincristine by SiR-DNA/CellTox Green Dye based fluorescence analysis. The data set is classed as functional. The procedure, abridged:
as §1

For data set [3], the target named is T1, ATP-dependent translocase ABCB1. In words: Inhibition of P-gp in human HCT-15 cells assessed as fold increase in green fluorescence intensity at 10 uM incubated for 15 mins followed by incubation with EFFLUX-ID Green Detection Reagent and Hoeschst-33342 dye and measured after 30 mins by fluorescence analysis relative to control. The data set is classed as cell-based. As to conditions: hct-15, 0.25 h. The method, boiled down: as §2

Data set [4] deals with A704. In words: Coadjutant activity against multidrug resistance in human A704 cells assessed as potentiation of vincristine-induced cell growth inhibition by measuring cell growth at 4 uM incubated for 72 hrs in presence of 0.02 to 20 uM vincristine by SiR-DNA/CellTox Green Dye based fluorescence analysis. The data set is classed as functional. Details: scale not given: the % may be the effect or the level left. The procedure, abridged:
as §1

A further data set relates to U-87 MG. In words: Coadjutant activity against multidrug resistance in human U-87 MG cells assessed as potentiation of vincristine-induced cell growth inhibition at 0.25 to 4 uM incubated for 72 hrs in presence of 0.2 uM vincristine by SiR-DNA/CellTox Green Dye based fluorescence analysis. The data set is classed as functional. As to conditions: U-87MG ATCC, dose 0.25-4 µM. The method, boiled down: as §1

In data set [5] the test system is A704. In words: Coadjutant activity against multidrug resistance in human A704 cells assessed as potentiation of etoposide-induced cell growth inhibition at 4 uM incubated for 72 hrs in presence of 0.04 to 40 uM etoposide by SiR-DNA/CellTox Green Dye based fluorescence analysis. The data set is classed as functional. The method, boiled down: as §1
Data set [6] in a line: Cytotoxicity against human HGC-27 cells assessed as inhibition of cell growth at 4 uM incubated for 72 hrs by SiR-DNA/CellTox Green Dye based fluorescence analysis relative to control. The data set is classed as toxicity. The procedure, abridged:
(§3)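 Single-agent control at 4 µM, no anticancer drug. 500 cells/well with SiR-DNA and CellTox Green; imaged at addition and 72 h. Live count = total nuclei minus dead cells, expressed as percent growth. Three technical replicates.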

Another data set relates to HCT-116 (Homo sapiens). Nature of the data set: Coadjutant activity against multidrug resistance in human HCT-116 cells assessed as potentiation of cisplatin-induced cell growth inhibition at 0.25 to 4 uM incubated for 72 hrs in presence of 0.25 uM cisplatin by SiR-DNA/CellTox Green Dye based fluorescence analysis. As to conditions: dose 0.25-4 µM.
Data set [7] can be described thus: Cytotoxicity against human A498 cells assessed as inhibition of cell growth at 4 uM incubated for 72 hrs by SiR-DNA/CellTox Green Dye based fluorescence analysis relative to control. The data set is classed as toxicity. The procedure, abridged: as §3
Data set [8] deals with HuP-T3. In words: Coadjutant activity against multidrug resistance in human Hup-T3 cells assessed as potentiation of cisplatin-induced cell growth inhibition at 4 uM incubated for 72 hrs in presence of 0.1 to 100 uM cisplatin by SiR-DNA/CellTox Green Dye based fluorescence analysis. The data set is classed as functional. The method, boiled down:
(§4)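 Cisplatin co-treatment, 72 h imaging growth assay (SiR-DNA nuclei minus CellTox Green dead cells, 500 cells/well, phenol-red-free medium). Combinations: inhibitor fixed with cisplatin 0.1–100 µM, or cisplatin fixed at 0.25 µM with inhibitor 0.25–4 µM. Three technical replicates, mean ± SD; two-tailed t-test.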

The test system of another data set is SK-HEP1. In words: Coadjutant activity against multidrug resistance in human SK-HEP1 cells assessed as potentiation of cisplatin-induced cell growth inhibition at 0.25 to 4 uM incubated for 72 hrs in presence of 0.25 uM cisplatin by SiR-DNA/CellTox Green Dye based fluorescence analysis. The data set is classed as functional. The note with it: dose 0.25-4 µM. The procedure, abridged: as §4

Data set [9] addresses T1, ATP-dependent translocase ABCB1. Nature of the data set: Inhibition of P-gp in human HCT-15 cells assessed as increase in green fluorescence intensity at 0.1 to 1 uM incubated for 15 mins followed by incubation with EFFLUX-ID Green Detection Reagent and Hoeschst-33342 dye and measured after 30 mins by fluorescence analysis. The data set is classed as cell-based. As to conditions: hct-15, 0.25 h, dose 0.1-1 µM. The procedure, abridged:
as §2

In data set [10] the target is Voltage-dependent L-type calcium channel subunit alpha-1C (Rattus norvegicus, UniProt P22002). In words: Inhibition of Cav1.2 in Wistar rat tail artery smooth muscle cells assessed as inhibition of Ba2+ current at 0.3 to 10 uM at holding potential of -50 mV by whole cell patch clamp analysis. The data set is classed as toxicity, tissue-based. The note with it: dose 0.3-10 µM. The procedure, abridged: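 Freshly dissociated rat tail main artery myocytes (collagenase XI, 37 °C). Whole-cell patch clamp, 20–22 °C; Cs-based internal, external with 30 mM TEA and 5 mM Ba2+. IBa1.2 evoked by 250-ms steps to 10 mV from −50 mV at 0.067 Hz; compound added cumulatively 0.3–10 µM; leak subtracted using 10 µM nifedipine. Amplitude as percent of control, n = 5.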
On the technique in general: Patch clamp records ionic current or voltage across a cell membrane.

T1 sequence (P08183 whole entry): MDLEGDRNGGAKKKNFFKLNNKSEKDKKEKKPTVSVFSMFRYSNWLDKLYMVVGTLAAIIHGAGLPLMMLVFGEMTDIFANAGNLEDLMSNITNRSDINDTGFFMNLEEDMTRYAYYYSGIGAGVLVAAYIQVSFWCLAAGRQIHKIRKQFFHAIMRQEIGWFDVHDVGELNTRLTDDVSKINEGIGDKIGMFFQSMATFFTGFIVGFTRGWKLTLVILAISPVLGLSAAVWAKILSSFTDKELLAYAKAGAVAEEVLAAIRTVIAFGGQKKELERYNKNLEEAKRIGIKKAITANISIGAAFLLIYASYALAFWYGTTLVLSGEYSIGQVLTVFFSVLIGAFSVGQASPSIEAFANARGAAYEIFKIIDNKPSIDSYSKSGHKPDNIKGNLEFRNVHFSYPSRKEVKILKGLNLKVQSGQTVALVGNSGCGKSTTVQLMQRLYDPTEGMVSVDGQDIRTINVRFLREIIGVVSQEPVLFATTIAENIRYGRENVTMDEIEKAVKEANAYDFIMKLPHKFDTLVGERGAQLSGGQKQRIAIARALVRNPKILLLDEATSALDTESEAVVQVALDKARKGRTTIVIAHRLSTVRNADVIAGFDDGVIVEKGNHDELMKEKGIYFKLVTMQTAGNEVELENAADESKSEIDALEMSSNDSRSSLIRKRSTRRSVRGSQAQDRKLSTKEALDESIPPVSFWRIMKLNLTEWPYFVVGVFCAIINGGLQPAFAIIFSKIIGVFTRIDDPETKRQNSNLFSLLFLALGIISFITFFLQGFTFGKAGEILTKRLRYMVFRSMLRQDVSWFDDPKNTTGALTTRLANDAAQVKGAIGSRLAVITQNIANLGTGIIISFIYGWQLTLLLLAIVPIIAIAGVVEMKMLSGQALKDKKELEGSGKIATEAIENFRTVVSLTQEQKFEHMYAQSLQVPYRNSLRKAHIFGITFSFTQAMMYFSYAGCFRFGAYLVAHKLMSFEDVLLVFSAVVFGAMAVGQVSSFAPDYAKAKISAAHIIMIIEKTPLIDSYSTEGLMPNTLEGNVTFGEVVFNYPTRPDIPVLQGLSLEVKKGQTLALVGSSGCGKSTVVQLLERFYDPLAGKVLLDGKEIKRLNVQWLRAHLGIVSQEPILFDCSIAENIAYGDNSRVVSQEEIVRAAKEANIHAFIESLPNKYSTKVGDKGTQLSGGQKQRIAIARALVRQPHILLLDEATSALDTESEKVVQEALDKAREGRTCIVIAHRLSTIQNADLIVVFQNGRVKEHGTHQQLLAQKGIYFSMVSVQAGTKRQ
Sequence of Voltage-dependent L-type calcium channel subunit alpha-1C (P22002 whole entry): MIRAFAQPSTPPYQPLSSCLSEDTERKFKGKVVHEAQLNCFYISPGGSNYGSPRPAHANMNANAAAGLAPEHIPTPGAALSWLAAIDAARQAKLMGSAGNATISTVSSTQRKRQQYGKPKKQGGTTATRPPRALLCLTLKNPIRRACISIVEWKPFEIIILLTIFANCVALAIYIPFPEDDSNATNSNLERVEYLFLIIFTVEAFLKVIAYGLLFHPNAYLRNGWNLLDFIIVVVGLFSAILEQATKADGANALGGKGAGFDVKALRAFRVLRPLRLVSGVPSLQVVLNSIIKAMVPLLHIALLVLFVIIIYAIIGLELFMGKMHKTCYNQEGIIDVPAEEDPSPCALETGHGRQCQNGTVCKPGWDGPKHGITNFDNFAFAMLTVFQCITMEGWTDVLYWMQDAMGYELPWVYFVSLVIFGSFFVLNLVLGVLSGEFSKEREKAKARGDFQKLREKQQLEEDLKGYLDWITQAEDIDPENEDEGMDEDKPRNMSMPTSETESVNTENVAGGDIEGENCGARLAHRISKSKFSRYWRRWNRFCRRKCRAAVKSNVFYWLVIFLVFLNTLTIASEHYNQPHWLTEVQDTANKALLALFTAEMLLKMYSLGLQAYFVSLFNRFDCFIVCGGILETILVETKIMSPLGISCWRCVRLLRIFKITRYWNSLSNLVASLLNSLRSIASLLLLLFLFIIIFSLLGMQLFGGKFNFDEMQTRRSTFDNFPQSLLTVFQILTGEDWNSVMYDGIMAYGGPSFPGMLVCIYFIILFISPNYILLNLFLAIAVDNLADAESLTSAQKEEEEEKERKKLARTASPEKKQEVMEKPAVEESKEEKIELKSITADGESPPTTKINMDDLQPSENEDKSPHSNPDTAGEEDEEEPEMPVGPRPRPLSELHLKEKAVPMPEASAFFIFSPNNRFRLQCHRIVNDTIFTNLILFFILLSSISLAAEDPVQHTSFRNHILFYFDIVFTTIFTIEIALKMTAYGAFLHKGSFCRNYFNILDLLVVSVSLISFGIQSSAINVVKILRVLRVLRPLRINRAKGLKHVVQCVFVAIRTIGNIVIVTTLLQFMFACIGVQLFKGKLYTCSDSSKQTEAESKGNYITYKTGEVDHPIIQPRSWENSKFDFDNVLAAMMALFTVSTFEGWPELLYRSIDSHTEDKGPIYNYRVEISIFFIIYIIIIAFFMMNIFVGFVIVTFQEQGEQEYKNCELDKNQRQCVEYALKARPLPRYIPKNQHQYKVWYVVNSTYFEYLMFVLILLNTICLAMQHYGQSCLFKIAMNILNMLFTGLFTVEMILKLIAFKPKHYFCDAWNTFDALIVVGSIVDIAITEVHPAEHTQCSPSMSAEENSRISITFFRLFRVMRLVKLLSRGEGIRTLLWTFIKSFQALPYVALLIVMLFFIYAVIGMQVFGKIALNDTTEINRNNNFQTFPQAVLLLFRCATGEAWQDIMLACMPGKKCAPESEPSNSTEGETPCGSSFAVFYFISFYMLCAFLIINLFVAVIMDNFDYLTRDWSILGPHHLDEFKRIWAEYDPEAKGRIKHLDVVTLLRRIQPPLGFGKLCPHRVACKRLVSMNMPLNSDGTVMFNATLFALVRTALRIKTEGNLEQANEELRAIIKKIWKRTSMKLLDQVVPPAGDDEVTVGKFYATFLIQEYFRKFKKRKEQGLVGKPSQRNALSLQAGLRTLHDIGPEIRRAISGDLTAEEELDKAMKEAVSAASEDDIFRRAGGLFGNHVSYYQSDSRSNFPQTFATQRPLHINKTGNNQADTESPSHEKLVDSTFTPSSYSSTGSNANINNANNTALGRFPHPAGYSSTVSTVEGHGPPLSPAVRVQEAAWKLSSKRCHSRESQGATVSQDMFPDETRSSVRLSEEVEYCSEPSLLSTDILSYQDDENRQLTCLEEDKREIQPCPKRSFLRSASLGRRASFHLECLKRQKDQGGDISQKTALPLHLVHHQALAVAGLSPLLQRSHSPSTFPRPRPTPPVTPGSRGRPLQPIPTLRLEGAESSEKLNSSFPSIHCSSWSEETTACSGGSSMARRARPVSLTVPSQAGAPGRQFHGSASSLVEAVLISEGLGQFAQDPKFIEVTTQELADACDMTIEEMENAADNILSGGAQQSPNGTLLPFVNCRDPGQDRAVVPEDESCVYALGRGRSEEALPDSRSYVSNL

For the compound `O=C(Nc1ccccc1)c1ccccc1OCc1nc2cc3cccnc3cc2nc1COc1ccccc1C(=O)Nc1ccccc1`, the Activity result in the data set on HMC3 was “Non-Toxic”; in the data set on HuP-T3 [1] it was 50%; with A498, 50%; with A704 [4], 50%. Besides, the “inhibition (INH)” value is reported as “Active” in [2], “Dose-Dependent Effect” in data set [9] and “Not Active” in [10]. Moreover, the outcome with MeWo, with U-87 MG and in the data set with A704 [5] was Active. For the same compound, the “fold change (FC)” value in data set [3] turned out to be 2. For the same compound, the figures for the inhibition at 72 h, 4 µM in [6] and in data set [7] were 40% and 20%, respectively. For the same compound, the outcome in the data set on HCT-116 (Homo sapiens), with HuP-T3 [8] and in the data set on SK-HEP1 was inactive.

As usually defined, the inhibition is the change of the read-out against control, counted positive when it falls.

For the origin of these results see ChEMBL document CHEMBL5608187, “Discovery of pyridoquinoxaline-based new P-gp inhibitors as coadjutant against Multi Drug Resistance in cancer” (Eur J Med Chem, 2024).
